Screening data: PubChem, several laboratories
This is a sample that favours compounds with a hit; in the whole collection about 3% have one here.
Hep lipid drop – hepatic lipid droplet formation modulation; AML12 mouse hepatocytes, oleate lipid droplets, BODIPY imaging; inhibition, % at 6.5 µM; hit rate 0.4% among 240,000;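 active means lipid droplet intensity inhibited by at least 50%, with more than 500 cells counted; inconclusive means wells with under 300 cells, treated as cytotoxic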
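Material: mouse AML12 hepatocyte cell line, fixed after treatment; Timing: compound with oleate, overnight; Technique: high-content imaging of BODIPY-stained droplets and DAPI nuclei; Probe or stimulus: oleate, 100 µM final; Dosing: compound at 6.5 µM only.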
aDG glyco act – increases alpha dystroglycan glycosylation | AID 624168 | hit rate 0.22% among 360,000 | Pro5-aDG cells, alpha-DG glycosylation AlphaScreen (IIH6); 0% Pro5, 100% B10-LARGE cell signal | activation, % at 10 µM;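 active means activation of at least 8% versus controls, or a plate z-score of at least 8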;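 further: Pro5 are CHO cells carrying HIG-tagged alpha-DG that lacks glycosylation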
NR3A LBD binder – modulates the human NR3A ligand-binding domain | Tm shift relative to glycine control, % at 25 µM | NR3A LBD differential scanning fluorimetry, Tm shift; 0% = protein alone, 100% = glycine-bound protein | hit rate 2.5% among 340,000;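 active means melting temperature shift of at least 10% of the positive control shift, at one fixed dose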
GASC-1 inh – inhibitors of human GASC-1 (JMJD2C) demethylase; AID 2099; hit rate 0.069% among 330,000; GST-JMJD2C(1-420) H3K9me3 demethylation, DELFIA europium; inhibition, % at 2.35 µM; Q9H3R0;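 active means more than half of a compound's replicate wells show inhibition beyond 50%, single wells judged on their own value; inconclusive means some, but no more than half, of replicates pass 50% inhibition; inactive means no replicate passes 50% inhibition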;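 further: signal counts dimethyl H3K9 product captured on neutravidin plate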
GC-A act – GC-A (human) enzyme activation; P16066; HEK293 GC-A cells, cGMP TR-FRET, EC30 ANP; 0% at EC30 ANP, 100% saturating ANP; activation, % at 10 µM; hit rate 0.14% among 370,000; in the data active means activation above about 40%
GC-B act – GC-B (human) receptor activation; hit rate 0.11% among 370,000; AID 1920062; HEK293-GC-B cells, CNP EC30, cGMP TR-FRET; 0% at EC30 CNP, 100% saturating CNP; activation, % at 10 µM; P20594;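 active means activation at 10 µM reaching about 35% in either raw or pattern-adjusted values, limit read from the data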
Lipid drop inh – hepatic lipid droplet formation inhibition, confirmed; hit rate 65% among 870; AML12 mouse hepatocytes, BODIPY lipid droplet imaging; droplets induced with 100 µM oleic acid; shares compounds with Hep lipid drop; inhibition, % at 5.2 µM;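 active means inhibition of lipid droplet metric at least 50%, with more than 300 cells in each of four replicates; inconclusive means wells under 300 cells, flagged as toxic or low count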
AML12 tox img – toxic to AML12 mouse hepatocytes in counter-screen; shares compounds with Hep lipid drop; DAPI nuclear morphology cytotoxicity imaging; active compounds read high; cells fed 100 µM oleate overnight; z-score at 5 µM; hit rate 3% among 870; in the data active means z-score above about 6.3;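 further: compound exposure lasted overnight at 37 °C before fixation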
AML12 tox conf – confirmation of cytotoxicity in AML12 mouse hepatocytes; shares compounds with Hep lipid drop; cytotoxicity, % at 50 µM; 530 tested, under 10 active; AML12 mouse hepatocyte viability, ATP luminescence; cells loaded with 100 µM oleic acid;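 active means cytotoxicity above 50% in each of four replicates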;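 further: compound exposure lasted overnight at 37 °C before the ATP read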
Large screens that a line does not name were inactive (follow-up assays come after a bar, where shown).

CCOc1ccc(CCNC(=O)CCCn2c(=O)c3cccn3c3cccnc32)cc1OCC	Hep lipid drop 69 | Lipid drop inh 88 | AML12 tox img inactive | AML12 tox conf inactive
Clc1ccc(CN2CCN(c3ncc(Cc4ccccc4)cn3)CC2)c(Cl)c1	none (no result: Hep lipid drop, aDG glyco act, NR3A LBD binder, GASC-1 inh)
Cc1ccc(-n2nc(C)c3c(=O)[nH]c(C(F)(F)F)nc32)cc1	Hep lipid drop 74 (no result: aDG glyco act, NR3A LBD binder, GC-A act, GC-B act) | Lipid drop inh inactive | AML12 tox img inactive
Nc1ccn(C(C=O)CC(C=O)CO)c(=O)n1 (stereo unspecified)	none (no result: Hep lipid drop, NR3A LBD binder, GASC-1 inh)
CC1=C2NC(N)=[N+](Cc3ccc4c(c3)OCO4)CC2n2c(=O)n(-c3ccccc3)c(=O)n2C1 (stereo unspecified)	none (no result: Hep lipid drop, aDG glyco act, NR3A LBD binder, GASC-1 inh)
CCOc1ccc(CCNC(=O)COC(=O)c2cccnc2OCC)cc1OCC	Hep lipid drop 98 | Lipid drop inh 105 | AML12 tox img inactive | AML12 tox conf inactive
CN(C)CC1C2CCC(C2)C1O (stereo unspecified)	none (no result: Hep lipid drop, GASC-1 inh)
O=C(Nc1nc(-c2cccs2)c(-c2cccs2)s1)C1CCCC1	Hep lipid drop 54 (no result: GASC-1 inh) | Lipid drop inh 94 | AML12 tox img inactive
CCOC(=O)N1CCN(C(=O)C[C@H]2C[C@@]3(C(=O)OC)C(=C[C@H](C4CCCC4)O[C@@H]3C)N(CCC3=CCCCC3)C2=O)CC1	none (no result: Hep lipid drop, aDG glyco act, NR3A LBD binder, GASC-1 inh)
COc1ccc(C2CC(c3cccs3)=NN2C(=O)c2ccc(Br)o2)cc1 (stereo unspecified)	Hep lipid drop 83 | Lipid drop inh 93 | AML12 tox img inactive | AML12 tox conf inactive
CC(C)NC(=O)N[C@H]1C[C@@H]2O[C@@H](CO)CC[C@@H]2O[C@@H]1CCc1ccc(-c2ccc(F)cc2)cc1	none (no result: Hep lipid drop, aDG glyco act, NR3A LBD binder, GASC-1 inh)
O=C(Nc1cccc(S(=O)(=O)N2CCOCC2)c1)c1ccc(Cl)c([N+](=O)[O-])c1	Hep lipid drop 61 | Lipid drop inh inactive | AML12 tox img inactive
CCOC(=O)[C@@H]1[C@H]2COc3ccc(Br)cc3[C@@H]2N2C(=O)N(c3ccc(C(F)(F)F)cc3)C(=O)[C@@]12C	Hep lipid drop 52 | Lipid drop inh 76 | AML12 tox img inactive | AML12 tox conf inactive
COCCCNc1nc2c(c(=O)[nH]c(=O)n2C)n1CC(O)COc1ccccc1C (stereo unspecified)	none (no result: Hep lipid drop)
Cc1ccc(C(C(=O)NC(C)(C)C)N(Cc2ccco2)C(=O)CCC(=O)Nc2ccccn2)cc1 (stereo unspecified)	Hep lipid drop 50 | Lipid drop inh inactive | AML12 tox img inactive
Cc1coc2cc3oc(=O)cc(C)c3cc12	Hep lipid drop 52 | Lipid drop inh inactive | AML12 tox img inactive
COc1ccc(C(C(=O)NC(C)(C)C)N(CCC(C)C)C(=O)CCC(=O)Nc2cc(C)on2)cc1 (stereo unspecified)	Hep lipid drop 114 | Lipid drop inh 108 | AML12 tox img inactive | AML12 tox conf inactive
COC(=O)C1CN(Cc2ccc(F)cc2)CCS(=O)(=O)N1Cc1cn(CCOC(C)=O)nn1 (stereo unspecified)	none (no result: Hep lipid drop, aDG glyco act, NR3A LBD binder, GASC-1 inh)
CCOc1ccc(CCNC(=O)C(C)n2nc(C)n3c(cc4occc43)c2=O)cc1OCC (stereo unspecified)	Hep lipid drop 58 | Lipid drop inh 94 | AML12 tox img inactive | AML12 tox conf inactive
